From ChEMBL document CHEMBL1154352, “Toll-like receptor 7 selective synthetic oligoribonucleotide agonists: synthesis and structure-activity relationship studies” (J Med Chem, 2009)
Calls of active or inactive are those of the source. No cut-off for these calls is given here.

Columns and labels:
[1] = organism: Homo sapiens; assay: Ratio of human TLR7 activity to human TLR8 activity
Method in brief: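 TLR7/TLR8 ratio computed from fold NF-κB (SEAP reporter) activation in HEK293 cells stably expressing human TLR7 versus TLR8, compounds at 50 μg/mL, 18 h exposure; representative of three independent experiments.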

[2] = test system: Splenocyte; assay: Immunomodulatory activity in C57BL/6 mouse splenocytes bearing TLR7 receptor assessed as IL6 release at 100 ug/ml after 24 hrs by ELISA; format: functional, cell-based
Method in brief: (§1)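 C57BL/6 splenocytes in RPMI 1640 with 10% FBS, penicillin/streptomycin, 2 mM L-glutamine, plated at 5 × 10^6 cells/mL; compounds in PBS added, 37 °C for 24 h. Supernatant IL-12 and IL-6 by ELISA; representative of three independent experiments.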

[3] = test system: Splenocyte; assay: Immunomodulatory activity in C57BL/6 mouse splenocytes bearing TLR7 receptor assessed as IL12 release at 100 ug/ml after 24 hrs by ELISA; format: functional, cell-based; method in brief: as §1
[4] = target: T1, Toll-like receptor 9 (Mus musculus) (UniProt Q9EQU3); assay: Activation of mouse TLR9 expressed in HEK293 assessed as induction of NF-kappaB activity reporter gene assay; format: cell-based
T1 sequence (whole entry): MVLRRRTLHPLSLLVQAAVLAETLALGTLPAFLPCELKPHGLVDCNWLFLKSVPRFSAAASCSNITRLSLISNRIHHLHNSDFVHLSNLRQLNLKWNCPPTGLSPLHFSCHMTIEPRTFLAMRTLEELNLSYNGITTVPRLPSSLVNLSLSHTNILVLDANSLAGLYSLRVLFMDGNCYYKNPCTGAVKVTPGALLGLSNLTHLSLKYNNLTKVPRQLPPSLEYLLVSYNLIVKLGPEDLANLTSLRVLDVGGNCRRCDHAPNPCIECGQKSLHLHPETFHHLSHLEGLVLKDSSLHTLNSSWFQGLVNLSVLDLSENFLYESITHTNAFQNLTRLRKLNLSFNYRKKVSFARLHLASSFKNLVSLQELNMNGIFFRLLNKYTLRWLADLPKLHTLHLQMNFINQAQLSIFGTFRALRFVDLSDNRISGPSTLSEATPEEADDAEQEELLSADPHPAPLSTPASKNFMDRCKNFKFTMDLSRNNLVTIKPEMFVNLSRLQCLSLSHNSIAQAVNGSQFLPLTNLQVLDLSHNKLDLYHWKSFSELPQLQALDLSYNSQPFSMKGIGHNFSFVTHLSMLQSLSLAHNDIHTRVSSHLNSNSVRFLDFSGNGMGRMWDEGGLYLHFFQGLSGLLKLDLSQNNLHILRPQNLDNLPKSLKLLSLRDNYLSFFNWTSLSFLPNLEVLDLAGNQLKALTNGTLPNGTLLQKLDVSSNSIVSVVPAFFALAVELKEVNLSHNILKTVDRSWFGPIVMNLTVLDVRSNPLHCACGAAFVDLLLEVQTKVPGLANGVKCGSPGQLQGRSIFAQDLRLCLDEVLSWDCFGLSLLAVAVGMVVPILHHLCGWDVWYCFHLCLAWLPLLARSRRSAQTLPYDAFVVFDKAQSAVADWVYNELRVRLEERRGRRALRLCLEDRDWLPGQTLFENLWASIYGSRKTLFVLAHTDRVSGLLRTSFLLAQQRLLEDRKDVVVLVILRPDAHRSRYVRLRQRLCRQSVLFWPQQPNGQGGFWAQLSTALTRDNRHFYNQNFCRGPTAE

[5] = target: T2, Toll-like receptor 7 (Homo sapiens) (UniProt Q9NYK1); assay: Activation of human TLR7 expressed in HEK293XL assessed as fold induction of NF-kappaB activity at 50 ug/ml after 18 hrs by reporter gene assay relative to control
T2 sequence (whole entry): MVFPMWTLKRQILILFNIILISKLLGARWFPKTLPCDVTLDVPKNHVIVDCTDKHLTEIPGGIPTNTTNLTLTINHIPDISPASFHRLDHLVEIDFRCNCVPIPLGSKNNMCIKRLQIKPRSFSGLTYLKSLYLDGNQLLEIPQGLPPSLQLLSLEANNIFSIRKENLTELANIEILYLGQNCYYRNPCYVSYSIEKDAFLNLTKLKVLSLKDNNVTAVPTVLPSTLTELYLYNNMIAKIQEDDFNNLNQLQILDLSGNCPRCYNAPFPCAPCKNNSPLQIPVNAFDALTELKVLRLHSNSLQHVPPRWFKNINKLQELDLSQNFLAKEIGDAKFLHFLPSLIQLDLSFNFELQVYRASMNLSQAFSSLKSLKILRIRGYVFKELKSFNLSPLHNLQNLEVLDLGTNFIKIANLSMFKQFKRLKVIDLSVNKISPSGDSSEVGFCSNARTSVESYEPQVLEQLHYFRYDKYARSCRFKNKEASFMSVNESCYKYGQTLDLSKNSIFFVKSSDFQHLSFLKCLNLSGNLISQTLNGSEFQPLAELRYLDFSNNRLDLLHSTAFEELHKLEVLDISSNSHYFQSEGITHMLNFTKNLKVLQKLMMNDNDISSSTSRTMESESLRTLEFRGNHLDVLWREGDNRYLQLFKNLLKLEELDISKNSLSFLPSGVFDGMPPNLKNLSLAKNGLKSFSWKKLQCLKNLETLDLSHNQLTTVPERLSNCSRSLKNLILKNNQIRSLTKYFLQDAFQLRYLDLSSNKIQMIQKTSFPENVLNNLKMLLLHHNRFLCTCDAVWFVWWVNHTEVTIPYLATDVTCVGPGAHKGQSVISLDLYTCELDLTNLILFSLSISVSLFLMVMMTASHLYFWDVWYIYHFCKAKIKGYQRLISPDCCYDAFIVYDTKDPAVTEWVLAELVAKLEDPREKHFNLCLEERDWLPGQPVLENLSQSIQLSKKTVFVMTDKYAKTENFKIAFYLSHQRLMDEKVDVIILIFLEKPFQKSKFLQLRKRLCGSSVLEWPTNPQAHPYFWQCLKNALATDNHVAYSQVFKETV
Method in brief: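 HEK293 cells stably expressing human TLR7 or TLR8, transiently transfected with SEAP reporter plasmid; medium replaced, SIMRA compounds added, 18 h incubation. Supernatant SEAP measured by QuantiBlue; expressed as fold increase in NF-κB activity over PBS control. Tabulated data at 50 μg/mL, representative of three independent experiments.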

SMILES	Ratio [1]	Activity [2]	Activity [3]	Activity [4]	fold change (FC) [5]
Nc1ccn([C@@H]2O[C@H](COP(=O)(S)O[C@H]3[C@@H](O)[C@H](n4cnc5c(N)ncnc54)O[C@@H]3CO)[C@@H](OP(=O)(S)OC[C@H]3O[C@@H](n4ccc(=O)[nH]c4=O)[C@H](O)[C@@H]3OP(=O)(S)OC[C@H]3O[C@@H](n4ccc5c(=O)[nH]c(N)nc54)[C@H](O)[C@@H]3OP(=O)(S)OC[C@H]3O[C@@H](n4cnc5c(N)ncnc54)[C@H](O)[C@@H]3OP(=O)(S)OC[C@H]3O[C@@H](n4ccc5c(=O)[nH]c(N)nc54)[C@H](O)[C@@H]3OP(=O)(S)OC[C@H]3O[C@@H](n4cnc5c(N)ncnc54)[C@H](O)[C@@H]3OP(=O)(S)OC[C@H]3O[C@@H](n4ccc5c(=O)[nH]c(N)nc54)[C@H](O)[C@@H]3OP(=O)(S)OC[C@H]3O[C@@H](n4ccc(N)nc4=O)[C@H](O)[C@@H]3OP(=O)(S)OC[C@H]3O[C@@H](n4ccc(=O)[nH]c4=O)[C@H](O)[C@@H]3OP(=O)(S)OC[C@H]3O[C@@H](n4ccc(=O)[nH]c4=O)[C@H](O)[C@@H]3OP(=O)(S)OCC(O)COP(=O)(S)O[C@H]3[C@@H](O)[C@H](n4ccc(=O)[nH]c4=O)O[C@@H]3COP(=O)(S)O[C@H]3[C@@H](O)[C@H](n4ccc(=O)[nH]c4=O)O[C@@H]3COP(=O)(S)O[C@H]3[C@@H](O)[C@H](n4ccc(N)nc4=O)O[C@@H]3COP(=O)(S)O[C@H]3[C@@H](O)[C@H](n4ccc5c(=O)[nH]c(N)nc54)O[C@@H]3COP(=O)(S)O[C@H]3[C@@H](O)[C@H](n4cnc5c(N)ncnc54)O[C@@H]3COP(=O)(S)O[C@H]3[C@@H](O)[C@H](n4ccc5c(=O)[nH]c(N)nc54)O[C@@H]3COP(=O)(S)O[C@H]3[C@@H](O)[C@H](n4cnc5c(N)nc(N)nc54)O[C@@H]3COP(=O)(S)O[C@H]3[C@@H](O)[C@H](n4ccc5c(=O)[nH]c(N)nc54)O[C@@H]3COP(=O)(S)O[C@H]3[C@@H](O)[C@H](n4ccc(=O)[nH]c4=O)O[C@@H]3COP(=O)(S)O[C@H]3[C@@H](O)[C@H](n4ccc(N)nc4=O)O[C@@H]3COP(=O)(S)O[C@H]3[C@@H](O)[C@H](n4cnc5c(N)ncnc54)O[C@@H]3CO)[C@H]2O)c(=O)n1 (stereo not given in full)	7	Active	Active	inactive	16.8
Nc1ccn([C@@H]2O[C@H](COP(=O)(S)O[C@H]3[C@@H](O)[C@H](n4ccc(N)nc4=O)O[C@@H]3COP(=O)(S)O[C@H]3[C@@H](O)[C@H](n4cnc5c(N)ncnc54)O[C@@H]3COP(=O)(S)O[C@H]3[C@@H](O)[C@H](n4ccc5c(=O)[nH]c(N)nc54)O[C@@H]3COP(=O)(S)O[C@H]3[C@@H](O)[C@H](n4ccc(=O)[nH]c4=O)O[C@@H]3COP(=O)(S)O[C@H]3[C@@H](O)[C@H](n4ccc(=O)[nH]c4=O)O[C@@H]3COP(=O)(S)O[C@H]3[C@@H](O)[C@H](n4ccc(N)nc4=O)O[C@@H]3COP(=O)(S)O[C@H]3[C@@H](O)[C@H](n4cnc5c(N)ncnc54)O[C@@H]3CO)[C@@H](OP(=O)(S)OC[C@H]3O[C@@H](n4ccc(=O)[nH]c4=O)[C@H](O)[C@@H]3OP(=O)(S)OC[C@H]3O[C@@H](n4ccc5c(=O)[nH]c(N)nc54)[C@H](O)[C@@H]3OP(=O)(S)OC[C@H]3O[C@@H](n4ccc(=O)[nH]c4=O)[C@H](O)[C@@H]3OP(=O)(S)OCC(O)COP(=O)(S)O[C@H]3[C@@H](O)[C@H](n4ccc(=O)[nH]c4=O)O[C@@H]3COP(=O)(S)O[C@H]3[C@@H](O)[C@H](n4ccc5c(=O)[nH]c(N)nc54)O[C@@H]3COP(=O)(S)O[C@H]3[C@@H](O)[C@H](n4ccc(=O)[nH]c4=O)O[C@@H]3COP(=O)(S)O[C@H]3[C@@H](O)[C@H](n4ccc(N)nc4=O)O[C@@H]3COP(=O)(S)O[C@H]3[C@@H](O)[C@H](n4ccc(N)nc4=O)O[C@@H]3COP(=O)(S)O[C@H]3[C@@H](O)[C@H](n4cnc5c(N)ncnc54)O[C@@H]3COP(=O)(S)O[C@H]3[C@@H](O)[C@H](n4ccc5c(=O)[nH]c(N)nc54)O[C@@H]3COP(=O)(S)O[C@H]3[C@@H](O)[C@H](n4ccc(=O)[nH]c4=O)O[C@@H]3COP(=O)(S)O[C@H]3[C@@H](O)[C@H](n4ccc(=O)[nH]c4=O)O[C@@H]3COP(=O)(S)O[C@H]3[C@@H](O)[C@H](n4ccc(N)nc4=O)O[C@@H]3COP(=O)(S)O[C@H]3[C@@H](O)[C@H](n4cnc5c(N)ncnc54)O[C@@H]3CO)[C@H]2O)c(=O)n1 (stereo not given in full)	8.7	Active	Active	inactive	6.1
